Laboratory results from ChEMBL document CHEMBL1821600, “Synthesis and antiviral evaluation of α-L-2'-deoxythreofuranosyl nucleosides” (Eur J Med Chem, 2011).
Values after ≈ are worked out from the molar mass of the structure shown. Active and inactive are the calls of the source. The calls are words filed in the database; no cut-off is given here.

What was measured:
[1] = system: CCRF-CEM; experiment: Cytotoxicity against human CEM cells at 100 ug/ml; format: cell-based
[2] = Inhibition of varicella zoster virus thymidine kinase assessed as inhibition of [methyl-3H]dThd phosphorylation after 30 mins by scintillation counting; parameters: species or system Human alphaherpesvirus 3
Method in brief: (§1)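 Recombinant enzyme (TK-1, TK-2, HSV-1 TK, VZV TK or Drosophila dNK) was used in 50 mM Tris/HCl pH 8.0 with 2.5 mM MgCl2, 10 mM DTT, 0.5 mM CHAPS, 3 mg/mL BSA, 2.5 mM ATP and 1 µM [methyl-3H]dThd. Compound was added as 5-fold dilutions, and reactions ran 30 min at 37 °C, still linear. Mixtures were spotted on DE-81 disks, washed in ammonium formate, water and ethanol, then scintillation counted. IC50 was determined.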

[3] = system: Human alphaherpesvirus 1; experiment: Antiviral activity against Herpes simplex virus type 1 infected in HEL cells assessed as inhibition of virus-induced cytopathicity upto 200 uM administered after 1 hr virus adsorption period; format: functional, organism-based
Method in brief: (§2)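 Confluent cell monolayers (HEL for HSV-1 and HSV-2; Vero for parainfluenza-3, reovirus-1, Sindbis and Punta Toro; HeLa for Coxsackie B4 and RSV) in 96-well plates were inoculated with 100 CCID50 of virus. After 1 h adsorption, unbound virus was removed. Cells were then kept with compound at 200, 40, 8… μM. Cytopathicity was scored once untreated infected controls reached full CPE.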

[4] = system: Human respirovirus 3; experiment: Antiviral activity against Parainfluenza virus 3 infected in Vero cells assessed as inhibition of virus-induced cytopathicity upto 200 uM administered after 1 hr virus adsorption period; format: functional, organism-based; method in brief: as §2
[5] = system: MDCK; experiment: Cytotoxicity against MDCK cells at 100 ug/ml; format: cell-based, Canis lupus familiaris; conditions: dog
[6] = system: Respiratory syncytial virus; experiment: Antiviral activity against Respiratory syncytial virus infected in HeLa cells assessed as inhibition of virus-induced cytopathicity upto 200 uM administered after 1 hr virus adsorption period; format: functional, organism-based; method in brief: as §2
[7] = target: T1, Thymidine kinase 2, mitochondrial (Homo sapiens, UniProt O00142); experiment: Inhibition of human mitochondrial TK2 assessed as inhibition of [methyl-3H]dThd phosphorylation after 30 mins by scintillation counting; method in brief: as §1
T1 sequence (O00142 whole entry): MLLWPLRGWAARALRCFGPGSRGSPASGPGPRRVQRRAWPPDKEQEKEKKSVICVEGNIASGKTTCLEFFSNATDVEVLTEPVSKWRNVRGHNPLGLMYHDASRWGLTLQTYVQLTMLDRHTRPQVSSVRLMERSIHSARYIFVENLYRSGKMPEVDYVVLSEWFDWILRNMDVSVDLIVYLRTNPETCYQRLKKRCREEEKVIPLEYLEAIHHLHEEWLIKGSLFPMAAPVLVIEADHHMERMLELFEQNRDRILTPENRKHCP

[8] = system: Sindbis virus; experiment: Antiviral activity against Sindbis virus infected in Vero cells assessed as inhibition of virus-induced cytopathicity upto 200 uM administered after 1 hr virus adsorption period; format: functional, organism-based; method in brief: as §2
[9] = system: Influenza B virus; experiment: Antiviral activity against influenza B virus infected in MDCK cells assessed as inhibition of virus-induced cytopathicity upto 200 uM administered after 1 hr virus adsorption period; format: functional, organism-based
[10] = system: Feline coronavirus; experiment: Antiviral activity against Feline coronavirus infected in CRFK cells assessed as inhibition of virus-induced cytopathicity upto 200 uM administered after 1 hr virus adsorption period; format: functional, organism-based
[11] = system: Vero; experiment: Cytotoxicity against african green monkey Vero cells at 100 ug/ml; format: cell-based; conditions: chlorocebus sabaeus
[12] = Inhibition of Herpes simplex virus type 1 thymidine kinase assessed as inhibition of [methyl-3H]dThd phosphorylation after 30 mins by scintillation counting; parameters: species or system Human alphaherpesvirus 1; method in brief: as §1
[13] = target: T2, Deoxynucleoside kinase (Drosophila melanogaster, UniProt Q9XZT6); experiment: Inhibition of Drosophila melanogaster deoxynucleoside kinase assessed as inhibition of [methyl-3H]dThd phosphorylation after 30 mins by scintillation counting; method in brief: as §1
T2 sequence (Q9XZT6 whole entry): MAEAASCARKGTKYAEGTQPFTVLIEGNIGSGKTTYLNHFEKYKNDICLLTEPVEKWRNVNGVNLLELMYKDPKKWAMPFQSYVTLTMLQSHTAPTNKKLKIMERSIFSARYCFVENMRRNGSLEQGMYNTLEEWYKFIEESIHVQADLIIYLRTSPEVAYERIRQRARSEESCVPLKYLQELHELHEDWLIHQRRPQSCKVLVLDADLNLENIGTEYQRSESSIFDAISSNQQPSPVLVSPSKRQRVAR

[14] = system: Human betaherpesvirus 5; experiment: Antiviral activity against Human cytomegalovirus infected in human HEL cells assessed as inhibition of virus-induced cytopathicity upto 200 uM administered after 1 hr virus adsorption period; format: functional, organism-based
[15] = system: Vesicular stomatitis virus; experiment: Antiviral activity against Vesicular stomatitis virus infected in HEL cells assessed as inhibition of virus-induced cytopathicity upto 200 uM administered after 1 hr virus adsorption period; format: functional, organism-based
[16] = system: Human alphaherpesvirus 3; experiment: Antiviral activity against Varicella Zoster Virus infected in human HEL cells assessed as inhibition of virus-induced cytopathicity upto 200 uM administered after 1 hr virus adsorption period; format: functional, organism-based
[17] = system: Mammalian orthoreovirus 1; experiment: Antiviral activity against Reovirus 1 infected in Vero cells assessed as inhibition of virus-induced cytopathicity upto 200 uM administered after 1 hr virus adsorption period; format: functional, organism-based; method in brief: as §2
[18] = system: HEL; experiment: Cytotoxicity against human HEL cells at 100 ug/ml; format: cell-based
[19] = system: Vaccinia virus; experiment: Antiviral activity against Vaccinia virus infected in HEL cells assessed as inhibition of virus-induced cytopathicity upto 200 uM administered after 1 hr virus adsorption period; format: functional, organism-based; conditions: Orthopoxvirus vaccinia
[20] = system: Human immunodeficiency virus 1; experiment: Antiviral activity against Human immunodeficiency virus 1 3B infected in human CEM cells assessed as inhibition of virus-induced giant cell formation after 4 days by microscopic method; format: functional, organism-based; conditions: CCRF-CEM; for EC50: 96 h
Method in brief: (§3)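 CEM cells (~3×10^5 cells/cm³) were infected with 100 CCID50/mL of HIV-1(IIIB) or HIV-2(ROD) and seeded into wells containing serial compound dilutions. After 4 days at 37 °C, giant (syncytium) cell formation was scored microscopically.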

[21] = system: Punta Toro virus; experiment: Antiviral activity against Punta Toro virus infected in Vero cells assessed as inhibition of virus-induced cytopathicity upto 200 uM administered after 1 hr virus adsorption period; format: functional, organism-based; method in brief: as §2
[22] = Cytotoxicity against CRFK cells at 100 ug/ml; format: cell-based, Felis catus; conditions: cat
[23] = system: Coxsackievirus B4; experiment: Antiviral activity against Coxsackievirus B4 infected in HeLa cells assessed as inhibition of virus-induced cytopathicity upto 200 uM administered after 1 hr virus adsorption period; format: functional, organism-based; method in brief: as §2
[24] = system: Human immunodeficiency virus 2; experiment: Antiviral activity against Human immunodeficiency virus type 2 ROD infected in human CEM cells assessed as inhibition of virus-induced giant cell formation after 4 days by microscopic method; format: functional, organism-based; conditions: CCRF-CEM; for EC50: Human immunodeficiency virus 2, ISOLATE ROD, 96 h; method in brief: as §3
[25] = system: Influenza A virus; experiment: Antiviral activity against Influenza A virus H3N2 infected in MDCK cells assessed as inhibition of virus-induced cytopathicity upto 200 uM administered after 1 hr virus adsorption period; format: functional, organism-based
[26] = system: Human alphaherpesvirus 2; experiment: Antiviral activity against Herpes simplex virus type 2 infected in HEL cells assessed as inhibition of virus-induced cytopathicity upto 200 uM administered after 1 hr virus adsorption period; format: functional, organism-based; method in brief: as §2
[27] = system: Influenza A virus; experiment: Antiviral activity against influenza A virus H1N1 infected in MDCK cells assessed as inhibition of virus-induced cytopathicity upto 200 uM administered after 1 hr virus adsorption period; format: functional, organism-based
[28] = system: HeLa; experiment: Cytotoxicity against human HeLa cells at 100 ug/ml; format: cell-based
[29] = target: Thymidine kinase, cytosolic (Homo sapiens, UniProt P04183); experiment: Inhibition of human recombinant cytosolic TK1 assessed as inhibition of [methyl-3H]dThd phosphorylation after 30 mins by scintillation counting; method in brief: as §1
Chain of Thymidine kinase, cytosolic (P04183 whole entry): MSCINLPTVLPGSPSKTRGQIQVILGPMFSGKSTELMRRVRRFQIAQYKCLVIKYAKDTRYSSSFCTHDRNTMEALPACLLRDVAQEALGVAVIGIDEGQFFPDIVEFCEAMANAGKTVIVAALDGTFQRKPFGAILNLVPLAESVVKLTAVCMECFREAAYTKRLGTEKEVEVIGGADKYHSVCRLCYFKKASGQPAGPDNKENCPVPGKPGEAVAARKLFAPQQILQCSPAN

[30] = system: Human alphaherpesvirus 1; experiment: Antiviral activity against TK-deficient Herpes simplex virus type 1 infected in HEL cells assessed as inhibition of virus-induced cytopathicity upto 200 uM administered after 1 hr virus adsorption period; format: functional, organism-based
[31] = Non-competitive inhibition of Herpes simplex virus type 1 thymidine kinase assessed as inhibition of [methyl-3H]dThd phosphorylation by scintillation counting; parameters: species or system Human alphaherpesvirus 1
[32] = target: Thymidylate kinase (Mycobacterium tuberculosis, UniProt P9WKE1); experiment: Inhibition of Mycobacterium tuberculosis Thymidylate kinase
Chain of Thymidylate kinase (P9WKE1 whole entry): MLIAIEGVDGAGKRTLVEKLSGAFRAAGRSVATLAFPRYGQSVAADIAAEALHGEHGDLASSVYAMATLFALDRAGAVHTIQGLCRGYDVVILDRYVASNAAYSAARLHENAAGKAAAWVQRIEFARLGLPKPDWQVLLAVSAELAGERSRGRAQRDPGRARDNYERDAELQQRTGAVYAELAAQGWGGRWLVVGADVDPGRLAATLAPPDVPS

Nc1ncnc2c1ncn2[C@H]1C[C@@H](O)CO1
Activity [1]: Non-toxic
IC50 [2]: > 200 µg/mL
inhibition [3]: inactive
inhibition [4]: inactive
Activity [5]: Non-toxic
inhibition [6]: inactive
IC50 [7]: > 904 µM
inhibition [8]: inactive
inhibition [9]: inactive
inhibition [10]: inactive
Activity [11]: Non-toxic
IC50 [12]: > 200 µg/mL
IC50 [13]: > 904 µM
inhibition [14]: inactive
inhibition [15]: inactive
inhibition [16]: inactive
inhibition [17]: inactive
Activity [18]: Non-toxic
inhibition [19]: inactive
EC50 [20]: > 100 µg/mL
inhibition [21]: inactive
Activity [22]: Non-toxic
inhibition [23]: inactive
EC50 [24]: > 100 µg/mL
inhibition [25]: inactive
inhibition [26]: inactive
inhibition [27]: inactive
Activity [28]: Non-toxic
IC50 [29]: > 904 µM

Cc1cn([C@H]2C[C@@H](O)CO2)c(=O)[nH]c1=O
Activity [1]: Non-toxic
inhibition [30]: inactive
IC50 [2]: 26 µg/mL (≈ 123 µM)
inhibition [3]: inactive
inhibition [4]: inactive
Activity [5]: Non-toxic
inhibition [6]: inactive
IC50 [7]: 429 µM
inhibition [8]: inactive
inhibition [9]: inactive
inhibition [10]: inactive
Activity [11]: Non-toxic
IC50 [12]: 14 µg/mL (≈ 66 µM)
IC50 [13]: ≥ 942 µM
Ki [31]: 20 µM
inhibition [14]: inactive
inhibition [15]: inactive
inhibition [16]: inactive
inhibition [17]: inactive
Activity [18]: Non-toxic
inhibition [19]: inactive
inhibition [20]: inactive
inhibition [21]: inactive
Activity [22]: Non-toxic
inhibition [23]: inactive
inhibition ([24]; ISOLATE ROD): inactive
inhibition [25]: inactive
inhibition [26]: inactive
inhibition [27]: inactive
Activity [28]: Non-toxic
Ki [32]: 18 µM

O=c1ccn([C@H]2C[C@@H](O)CO2)c(=O)[nH]1
Activity [1]: Non-toxic
IC50 [2]: > 200 µg/mL
inhibition [3]: inactive
inhibition [4]: inactive
Activity [5]: Non-toxic
inhibition [6]: inactive
IC50 [7]: 303 µM
inhibition [8]: inactive
inhibition [9]: inactive
inhibition [10]: inactive
Activity [11]: Non-toxic
IC50 [12]: > 200 µg/mL
IC50 [13]: > 1010 µM
inhibition [14]: inactive
inhibition [15]: inactive
inhibition [16]: inactive
inhibition [17]: inactive
Activity [18]: Non-toxic
inhibition [19]: inactive
EC50 [20]: > 100 µg/mL
inhibition [21]: inactive
Activity [22]: Non-toxic
inhibition [23]: inactive
EC50 [24]: > 100 µg/mL
inhibition [25]: inactive
inhibition [26]: inactive
inhibition [27]: inactive
Activity [28]: Non-toxic

CC(=O)Nc1ccn([C@H]2C[C@@H](O)CO2)c(=O)n1
Activity [1]: Non-toxic
inhibition [3]: inactive
inhibition [4]: inactive
Activity [5]: Non-toxic
inhibition [6]: inactive
inhibition [8]: inactive
inhibition [9]: inactive
inhibition [10]: inactive
Activity [11]: Non-toxic
inhibition [14]: inactive
inhibition [15]: inactive
inhibition [16]: inactive
inhibition [17]: inactive
Activity [18]: Non-toxic
inhibition [19]: inactive
EC50 [20]: > 100 µg/mL
inhibition [21]: inactive
Activity [22]: Non-toxic
inhibition [23]: inactive
EC50 [24]: > 100 µg/mL
inhibition [25]: inactive
inhibition [26]: inactive
inhibition [27]: inactive
Activity [28]: Non-toxic

Nc1ccn([C@H]2C[C@@H](O)CO2)c(=O)n1
Activity [1]: Non-toxic
IC50 [2]: > 200 µg/mL
inhibition [3]: inactive
inhibition [4]: inactive
Activity [5]: Non-toxic
inhibition [6]: inactive
IC50 [7]: > 1010 µM
inhibition [8]: inactive
inhibition [9]: inactive
inhibition [10]: inactive
Activity [11]: Non-toxic
IC50 [12]: > 200 µg/mL
IC50 [13]: > 1010 µM
inhibition [14]: inactive
inhibition [15]: inactive
inhibition [16]: inactive
inhibition [17]: inactive
Activity [18]: Non-toxic
inhibition [19]: inactive
EC50 [20]: > 100 µg/mL
inhibition [21]: inactive
Activity [22]: Non-toxic
inhibition [23]: inactive
EC50 [24]: > 100 µg/mL
inhibition [25]: inactive
inhibition [26]: inactive
inhibition [27]: inactive
Activity [28]: Non-toxic
IC50 [29]: 1010 µM
